According to ChEMBL document CHEMBL3286272, “Synthesis, biological, and biophysical studies of DAG-indololactones designed as selective activators of RasGRP” (Bioorg Med Chem, 2014):
Activity calls are given as the source filed them.

Assays:
Format in all cases: cell-based
[1] = biological target: Protein kinase C delta type (Homo sapiens) (UniProt Q05655); test: Activation of PKC-delta in HEK293 cells overexpressing RasGRP3 assessed as protein phosphorylation at S299 at 0.1 to 30 uM after 30 mins by Western blot analysis
[2] = biological target: Protein kinase C delta type (Homo sapiens) (UniProt Q05655); test: Binding affinity to recombinant human GFP-tagged PKC-delta expressed in human LNCAP cells assessed as induction of protein translocation from plasma membrane to internal membrane at 1000 nM after 2 to 10 mins by confocal microscopic analysis
In short: (§1)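 Human GFP-PKCδ or GFP-RasGRP3 is expressed transiently in LNCaP cells, which were plated at 80,000 cells/ml, transfected after 48 h and imaged live 24 h after transfection. Cells are treated with ligand ([…]) or PMA (1000 nM). Confocal images (488 nm excitation, 500–530 nm emission) are taken every 30 s for 30 min. Representative images, n = 3–6.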

[3] = biological target: T1, Ras guanyl-releasing protein 3 (Homo sapiens) (UniProt Q8IV61); test: Binding affinity to recombinant human GFP-tagged RasGRP3 expressed in human LNCAP cells assessed as induction of protein translocation from plasma membrane to internal membrane at 1000 nM after 2 to 10 mins by confocal microscopic analysis; in short: as §1
T1 sequence (whole entry): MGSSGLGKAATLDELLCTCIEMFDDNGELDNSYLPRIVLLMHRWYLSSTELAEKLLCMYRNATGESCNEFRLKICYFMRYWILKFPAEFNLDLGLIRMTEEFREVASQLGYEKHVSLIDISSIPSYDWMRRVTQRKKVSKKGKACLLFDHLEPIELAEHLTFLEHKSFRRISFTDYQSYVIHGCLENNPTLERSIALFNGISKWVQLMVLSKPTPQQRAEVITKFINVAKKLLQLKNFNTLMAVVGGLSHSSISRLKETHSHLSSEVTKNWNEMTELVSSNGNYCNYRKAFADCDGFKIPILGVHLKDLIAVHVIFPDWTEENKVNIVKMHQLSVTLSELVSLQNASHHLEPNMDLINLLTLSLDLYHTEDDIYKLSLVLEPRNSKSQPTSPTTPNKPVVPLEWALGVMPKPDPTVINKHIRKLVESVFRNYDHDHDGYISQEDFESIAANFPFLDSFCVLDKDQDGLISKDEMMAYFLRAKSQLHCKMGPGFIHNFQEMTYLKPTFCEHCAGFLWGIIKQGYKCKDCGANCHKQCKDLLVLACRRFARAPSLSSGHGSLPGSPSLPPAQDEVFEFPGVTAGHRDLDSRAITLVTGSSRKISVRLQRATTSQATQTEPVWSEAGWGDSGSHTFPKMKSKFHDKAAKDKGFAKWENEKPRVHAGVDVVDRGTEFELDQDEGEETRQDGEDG

[4] = biological target: T1, Ras guanyl-releasing protein 3 (Homo sapiens); test: Activation of RasGRP3 (unknown origin) overexpressed in HEK293 cells assessed as ERK1/2 phosphorylation at 0.1 to 30 uM after 30 mins by Western blot analysis
[5] = biological target: T1, Ras guanyl-releasing protein 3 (Homo sapiens); test: Activation of RasGRP3 (unknown origin) overexpressed in HEK293 cells assessed as protein phosphorylation at T133 at 0.1 to 30 uM after 30 mins by Western blot analysis
[6] = biological target: Protein kinase C delta type (Homo sapiens) (UniProt Q05655); test: Activation of PKC-delta in HEK293 cells assessed as protein phosphorylation at S299 at 0.1 to 30 uM after 30 mins by Western blot analysis

Measured: Activity

Sequence of Protein kinase C delta type (Homo sapiens) (Q05655 whole entry, looked up): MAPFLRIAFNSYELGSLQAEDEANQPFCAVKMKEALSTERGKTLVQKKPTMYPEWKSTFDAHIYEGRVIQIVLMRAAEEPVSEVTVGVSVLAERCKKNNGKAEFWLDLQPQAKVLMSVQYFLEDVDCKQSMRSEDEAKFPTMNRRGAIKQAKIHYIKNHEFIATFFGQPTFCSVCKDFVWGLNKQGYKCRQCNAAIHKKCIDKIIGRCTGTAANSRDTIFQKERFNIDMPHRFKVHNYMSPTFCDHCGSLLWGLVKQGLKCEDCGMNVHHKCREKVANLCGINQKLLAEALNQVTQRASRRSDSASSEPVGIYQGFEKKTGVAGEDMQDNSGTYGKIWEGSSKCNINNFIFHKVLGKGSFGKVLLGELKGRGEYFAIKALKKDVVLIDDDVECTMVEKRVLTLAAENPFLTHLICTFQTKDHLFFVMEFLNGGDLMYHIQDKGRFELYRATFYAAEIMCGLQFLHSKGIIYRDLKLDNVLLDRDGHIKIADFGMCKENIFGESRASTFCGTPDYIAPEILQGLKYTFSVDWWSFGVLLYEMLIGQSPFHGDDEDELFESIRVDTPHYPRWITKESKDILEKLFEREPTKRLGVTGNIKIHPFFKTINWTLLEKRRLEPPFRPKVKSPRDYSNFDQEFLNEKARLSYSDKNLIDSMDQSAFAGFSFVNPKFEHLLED

CCCCCCCCCCCCCC(=O)O[C@@H]1[C@@H](C)[C@@]2(O)[C@@H](C=C(CO)C[C@]3(O)C(=O)C(C)=C[C@@H]23)[C@@H]2C(C)(C)[C@]12OC(C)=O
active: all assays above

CCCC(=O)O[C@@H]1[C@@H](C)[C@@]2(O)[C@@H](C=C(CO)C[C@]3(O)C(=O)C(C)=C[C@@H]23)[C@@H]2C(C)(C)[C@]12OC(=O)CCC
active: [2] | [3]
